Screens from PubChem.
Rows were chosen to be rich in hits. Some 2.3% of all compounds tested hit in one or more screens of this group.
TRPC4 inh: inhibitors of mouse TRPC4 channel, primary screen, Fluo4 calcium, HEK293 TRPC4beta/mu-opioid cells | B-score at 10 µM | actives 0.39% (n = 300,000) | DAMGO-evoked Fluo4 calcium flux; stronger effect = lower value | AID 2247, 2010;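 active = B-score over 3 SD under the library average, no early fluorescence shift, positive overall ratio signal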
Target sequence (Q9QUQ5 whole entry, looked up): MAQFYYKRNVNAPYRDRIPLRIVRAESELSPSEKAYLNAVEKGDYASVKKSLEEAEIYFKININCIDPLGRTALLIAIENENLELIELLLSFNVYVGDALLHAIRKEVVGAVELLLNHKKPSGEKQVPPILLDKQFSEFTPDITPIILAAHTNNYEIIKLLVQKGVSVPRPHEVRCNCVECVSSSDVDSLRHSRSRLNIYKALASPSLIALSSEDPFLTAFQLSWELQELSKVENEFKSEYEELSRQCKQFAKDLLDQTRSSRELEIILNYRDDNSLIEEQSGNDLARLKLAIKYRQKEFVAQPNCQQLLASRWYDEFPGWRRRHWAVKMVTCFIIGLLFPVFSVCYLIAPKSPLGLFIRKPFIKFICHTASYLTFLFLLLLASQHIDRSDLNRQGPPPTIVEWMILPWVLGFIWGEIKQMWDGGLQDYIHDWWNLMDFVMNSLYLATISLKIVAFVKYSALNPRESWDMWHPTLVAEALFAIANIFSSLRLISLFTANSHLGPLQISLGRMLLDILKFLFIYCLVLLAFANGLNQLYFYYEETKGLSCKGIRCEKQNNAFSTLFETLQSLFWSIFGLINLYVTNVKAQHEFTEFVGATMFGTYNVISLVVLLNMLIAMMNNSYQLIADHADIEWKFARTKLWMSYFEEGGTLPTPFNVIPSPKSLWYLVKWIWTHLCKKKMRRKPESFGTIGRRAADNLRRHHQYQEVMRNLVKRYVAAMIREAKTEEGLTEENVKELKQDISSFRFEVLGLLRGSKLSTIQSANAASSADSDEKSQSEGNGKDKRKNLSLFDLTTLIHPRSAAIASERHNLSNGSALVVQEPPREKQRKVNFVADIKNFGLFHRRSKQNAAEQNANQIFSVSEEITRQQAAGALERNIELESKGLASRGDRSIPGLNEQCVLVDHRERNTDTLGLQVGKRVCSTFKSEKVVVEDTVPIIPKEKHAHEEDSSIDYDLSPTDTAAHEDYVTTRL
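Material: HEK293 cells with stable TRPC4beta plus mu-opioid receptor expression; probe or stimulus: DAMGO in two steps, submaximal then maximal; technique: Fluo4 calcium fluorescence by kinetic imaging, 5 s 1 Hz baseline; measure: integrated fluorescence ratio relative to baseline, converted to per-well B score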
TRPC4 agonist: activators of mouse TRPC4 channel, primary screen, Fluo4 calcium, HEK293 TRPC4beta/mu-opioid cells | Short transient receptor potential channel 4 (Mus musculus), Q9QUQ5 | Fluo4 calcium fluorescence; stronger effect = higher value | B-score at 10 µM | actives 0.49% (n = 310,000) | AID 2237, 2010;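 active = B-score above 5 SD of library B-scores, and initial fluorescence ratio not above library mean plus 5 SD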;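 also: positive B-score marks a calcium rise read as TRPC4 activation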
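Incubation: 45 min room-temperature Fluo4 loading, 110 s read / System: HEK293 cells stably co-expressing mouse TRPC4beta and mu-opioid receptor / Signal: Fluo4 fluorescence, kinetic / Control set: buffer (low) and maximal DAMGO (high) / Measure: integrated baseline-normalised fluorescence ratio, converted to per-well B score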
TRPC4 PAM: positive allosteric modulators of TRPC4, primary screen, cell-based, mouse TRPC4beta, HEK293 mu-opioid, Fluo-4 calcium; Short transient receptor potential channel 4 (Mus musculus), Q9QUQ5; DAMGO EC20, Fluo-4 Ca2+ flux; stronger effect = higher value; B-score at 10 µM; actives 0.42% (n = 310,000); AID 2227, 2009;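 active = B-score of calcium response area above 5 SD of library B-scores, with initial fluorescence ratio within 5 SD of library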;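 also: B-score of integrated fluorescence ratio over time as area under calcium response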
TRPC6 activator: mouse TRPC6 channel activators, primary screen, cell-based, HEK293, membrane potential dye | Short transient receptor potential channel 6 (Mus musculus), Q61143 | HEK293-TRPC6 membrane potential dye fluorescence; stronger effect = higher value | B-score at 10 µM | actives 0.13% (n = 310,000) | AID 2550, 2010;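 active = B-score of the integrated fluorescence ratio above library mean plus 3 SD, and starting fluorescence ratio within library mean plus 5 SD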;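 also: higher score means more depolarization so channel activation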
TRPC6 inhibitor: mouse TRPC6 channel inhibitors, primary screen, cell-based, HEK293, membrane potential dye. ACh-evoked depolarization; stronger effect = lower value. B-score at 10 µM. Short transient receptor potential channel 6 (Mus musculus), Q61143. actives 1.1% (n = 310,000);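 active = B-score under library mean minus 3 SD, initial fluorescence not abnormally high, positive integrated signal ratio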;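 also: B-score derived from integrated fluorescence ratio over the kinetic read; more negative B-score means stronger inhibition of depolarization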
TRPC4 sel inh 2: second selectivity test of TRPC6 inhibitors: effect on mouse TRPC4; inhibition, % at 10 µM; HEK293 TRPC4/MOR, membrane potential dye fluorescence; channel activated by saturating DAMGO dose; actives 42% (n = 920); AID 2776; shares compounds with TRPC6 inhibitor;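 active = compounds whose fluorescence signal differed from control wells by over 3 SD, either direction, in both duplicate plates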
TRPC4 spec: mouse TRPC4 modulation by TRPC6 hits, confirmation, selectivity assay for TRPC6 inhibitor project, cell-based, HEK293 TRPC4/mu-opioid, membrane potential dye; shares compounds with TRPC6 inhibitor; membrane potential fluorescence; activity change, negative = inhibition, % at 10 µM; actives 61% (n = 920); AID 2777, 2010;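 active = rise or fall in signal beyond 3 SD of buffer-only wells in both replicate plates, either sign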;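 also: integrated kinetic ratio of fluorescence range over baseline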
HEK293 MPD ctr 2-1: nonspecific membrane potential effects, parental HEK293, confirmation, counter-screen for TRPC6 inhibitor project, cell-based, second counter screen | actives 31% (n = 920) | signal change vs control, % at 10 µM | shares compounds with TRPC6 inhibitor | AID 2779, 2010 | parental HEK293 membrane potential dye fluorescence; maximal acetylcholine challenge after compound addition;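 active = membrane potential signal moving either way by over 3 SD of the maximum-effect control, in both duplicate plates, meaning non-specific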
HEK293 MPD ctr-1: membrane potential modulation in parental HEK293, confirmation, counter-screen for TRPC6 inhibitor project, cell-based | actives 60% (n = 920) | membrane potential signal change, % at 10 µM | shares compounds with TRPC6 inhibitor | parental HEK293 membrane potential dye fluorescence | AID 2780, 2010;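 active = membrane potential signal shifting up or down by more than 3 SD of buffer-only wells, on both duplicate plates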
HEK293 MPD ctr-2: parental HEK293 membrane potential modulation, confirmation, counter-screen for TRPC6 modulator project, cell-based; shares compounds with TRPC6 inhibitor; membrane potential dye fluorescence; membrane potential signal change, % at 10 µM; actives 51% (n = 2,400); AID 488924, 2010;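 active = membrane potential signal moves up or down beyond 5 SD from buffer-only wells, on both duplicate plates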
HEK293 MPD ctr 2-2: parental HEK293 nonspecific activity of TRPC6 modulators, second screen; shares compounds with TRPC6 inhibitor; membrane potential dye fluorescence; after compound, maximal acetylcholine stimulation; actives 14% (n = 2,400); inhibition, % at 10 µM;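 active = membrane potential signal drops by more than 5 SD from the mean control signal, in both duplicate plates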;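 also: plate controls were acetylcholine ECmax control wells for no effect and buffer only wells for full effect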
TRPC4/MOR mod: TRPC4 modulation by TRPC6 hit compounds, confirmation, selectivity assay for TRPC6 modulator project, cell-based, HEK293 TRPC4/mu-opioid, membrane potential dye, mouse. shares compounds with TRPC6 inhibitor. membrane potential fluorescence. percent change from control (negative = decrease, positive = increase), % at 10 µM. actives 69% (n = 2,400);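 active = membrane potential signal moved up or down beyond 5 SD of buffer control wells, in both duplicate plates, actives on both sides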;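 also: plate controls were assay buffer wells for no effect and DAMGO maximal-effect wells for full effect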
TRPC4/MOR inh 2: second selectivity test of TRPC6 modulators against mouse TRPC4. shares compounds with TRPC6 inhibitor. HEK293 TRPC4/mu-opioid, membrane potential dye fluorescence; stimulated with maximal-effect DAMGO. inhibition, % at 10 µM. actives 55% (n = 2,400). AID 488928;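 active = drop in membrane potential signal beyond 5 SD of the control wells in both duplicate plates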;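 also: TRPC4 counter screen for TRPC6 hits run under conditions tuned for TRPC6 not TRPC4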
TRPC6 block conf: mouse TRPC6 channel inhibitors, confirmation, HEK293 cells, membrane potential dye, duplicate; shares compounds with TRPC6 inhibitor; ACh-evoked depolarization; inhibition, % at 10 µM; actives 43% (n = 3,300);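 active = fluorescence ratio falls more than 5 SD below the full-stimulation control mean, in both duplicate runs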;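 also: integrated fluorescence ratio of peak minus minimum over baseline after agonist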
TRPC6 act confirm: mouse TRPC6 channel activators, confirmation, HEK293 cells, membrane potential dye, duplicate. shares compounds with TRPC6 inhibitor. HEK293-TRPC6 membrane potential dye fluorescence, FDSS. activation, % at 10 µM. actives 11% (n = 2,800);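 active = ratio signal rise beyond 5 SD above unstimulated control wells' mean, seen in both duplicate runs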;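 also: plate controls were buffer EC0 wells for no effect and acetylcholine ECmax response for full effect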
Numbers without * were called inactive; i = inactive; / = not tested or not shown; + = active, no number.

SMILES | TRPC4 inh | TRPC4 agonist | TRPC4 PAM | TRPC6 activator | TRPC6 inhibitor | HEK293 MPD ctr-2 | HEK293 MPD ctr 2-2 | TRPC4/MOR mod | TRPC4/MOR inh 2 | TRPC6 block conf | TRPC6 act confirm | others
CCC1CCCCN1CCCNC(=O)c1ccc2c(c1)N(Cc1c(F)cccc1Cl)C(=O)CS2 (stereo not given) | i | i | i | i | -6.5* | i | i | -17%* | 82%* | 78%* | i
CCOC(=O)c1c(CSc2ccc(C)cc2)n(C)c2cc(Br)c(O)c(CN(C)C)c12 | i | i | i | i | -5.9* | i | i | i | 64%* | 47%* | i
COc1ccc(Nc2ccc3c(c2)=NC2(CCCCC2)[N+]=3[O-])cc1 | i | i | i | i | i | / | / | / | / | / | /
COc1cc(/C=C/C(=O)c2ccc3c(c2)OCO3)cc(Cl)c1O | i | 100* | i | 52* | i | + | + | 258%* | 54%* | / | 342%*
O=C1N[C@@H](Cc2cn(S(=O)(=O)c3ccc(F)cc3)c3ccccc23)C(=O)N[C@H]1Cc1ccccc1 | i | i | i | i | i | / | / | / | / | / | /
N=c1n(CCN2CCCC2)c2ccccc2n1CC(O)c1ccco1 (stereo not given) | i | i | i | i | i | / | / | / | / | / | /
Cc1cccc(C)c1N1CCN(S(=O)(=O)N(C)C)CC1 | i | i | i | i | i | / | / | / | / | / | /
CCN(CC)S(=O)(=O)c1ccc2[nH]cc(C(=O)NC3CC3)c(=O)c2c1 | i | i | i | i | i | / | / | / | / | / | /
Cc1ccc(SC(=O)c2c([N+](=O)[O-])c(C)nn2C)cc1 | i | i | i | i | -7.2* | / | / | / | / | 76%* | i | TRPC4 sel inh 2=i;TRPC4 spec=i;HEK293 MPD ctr 2-1=-5.5%*;HEK293 MPD ctr-1=i
CCn1c(/N=C/c2c[nH]c3ccccc23)nc2ccccc21 | i | i | i | i | -8.1* | / | / | / | / | 53%* | i | TRPC4 sel inh 2=75%*;TRPC4 spec=-9.7%*;HEK293 MPD ctr 2-1=i;HEK293 MPD ctr-1=-165%*
O=C(CCC1CCCCC1)NCCN1C2=NC[C@H](Cc3ccccc3)N2C[C@H]1Cc1ccc(O)cc1 | i | i | i | i | i | / | / | / | / | / | /
O=C(O)C(Cc1ccccc1)N1C(=O)/C(=C/c2ccccc2)SC1=S (stereo not given) | i | i | i | i | i | / | / | / | / | / | /
CC[n+]1c(/C=C/Nc2ccccc2)oc2ccc(OC)cc21 | -7* | i | i | i | -5.5* | -74%* | i | -24%* | i | 46%* | i
Cc1ccc(-n2nc(C(=O)NCc3ccco3)c3c4ccccc4n(C)c3c2=O)cc1 | i | i | i | i | i | / | / | / | / | / | /
Oc1ccc(N=Nc2ccc3c(c2)OCCO3)c(O)c1 | i | i | i | i | i | / | / | / | / | / | /
O=C(Nc1ccc(C(=O)N2CCOCC2)cc1)c1cc(-c2cccnc2)nc2ccc(Cl)cc12 | i | i | i | i | i | / | / | / | / | / | /
O=C(O)c1[nH]c2ccc([N+](=O)[O-])cc2c1-c1ccccc1 | i | i | i | i | i | / | / | / | / | / | /
Cc1ccc(C)c(CS(=O)(=O)c2cn(CC(=O)N3CCCCC3)c3ccccc23)c1 | i | i | i | 12* | i | i | i | i | i | / | 44%*
O=C(Cn1nc(C(=O)O)c2ccccc2c1=O)NC12CC3CC(CC(C3)C1)C2 | i | i | i | i | i | / | / | / | / | / | /
Cc1cc(N2C(=O)NC(=O)CC2C)c(C)cc1C(C)C (stereo not given) | i | i | i | i | -5.1* | i | i | i | i | i | i
Cc1ccc(CN2CCCN(Cc3c(C)cc(C)cc3C)S2(=O)=O)cc1 | i | i | i | i | i | / | / | / | / | / | /
CC(C)c1cc(C(=O)N2CCCC(Nc3ccc(F)cc3)C2)nc(N)n1 (stereo not given) | i | i | i | i | -5.9* | i | i | i | i | i | i
